Laboratory results from ChEMBL document CHEMBL1135647, “New pyridobenzodiazepine derivatives: modifications of the basic side chain differentially modulate binding to dopamine (D(4.2), D(2L)) and serotonin (5-HT(2A)) receptors” (J Med Chem, 2002).

Tests used:
[1] = target: T1, 5-hydroxytryptamine receptor 2A (Rattus norvegicus, UniProt P14842); assay: In vitro binding affinity at serotonin 5-hydroxytryptamine 2A receptor in rat cortical membrane; assay type: cell membranes
[2] = target: T2, Adrenergic receptor alpha-1 (Rattus norvegicus, UniProt P15823+P23944+P43140); assay: In vitro binding affinity at Alpha-1 adrenergic receptor in rat cortical tissues
T2 sequence (P15823 whole entry): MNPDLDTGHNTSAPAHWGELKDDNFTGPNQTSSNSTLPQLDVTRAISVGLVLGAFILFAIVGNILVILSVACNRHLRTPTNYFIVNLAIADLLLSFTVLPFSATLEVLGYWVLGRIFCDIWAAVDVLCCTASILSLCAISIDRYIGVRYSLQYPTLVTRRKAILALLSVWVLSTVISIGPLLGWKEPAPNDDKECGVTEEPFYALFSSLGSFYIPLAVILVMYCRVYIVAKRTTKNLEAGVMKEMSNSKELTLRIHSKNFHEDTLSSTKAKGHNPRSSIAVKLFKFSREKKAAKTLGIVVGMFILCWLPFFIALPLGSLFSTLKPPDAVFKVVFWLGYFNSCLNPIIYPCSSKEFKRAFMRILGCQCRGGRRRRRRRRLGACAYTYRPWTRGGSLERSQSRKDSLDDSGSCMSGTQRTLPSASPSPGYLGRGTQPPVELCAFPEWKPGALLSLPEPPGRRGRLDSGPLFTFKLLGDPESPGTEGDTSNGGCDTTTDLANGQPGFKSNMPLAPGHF
T2 sequence (P23944 whole entry): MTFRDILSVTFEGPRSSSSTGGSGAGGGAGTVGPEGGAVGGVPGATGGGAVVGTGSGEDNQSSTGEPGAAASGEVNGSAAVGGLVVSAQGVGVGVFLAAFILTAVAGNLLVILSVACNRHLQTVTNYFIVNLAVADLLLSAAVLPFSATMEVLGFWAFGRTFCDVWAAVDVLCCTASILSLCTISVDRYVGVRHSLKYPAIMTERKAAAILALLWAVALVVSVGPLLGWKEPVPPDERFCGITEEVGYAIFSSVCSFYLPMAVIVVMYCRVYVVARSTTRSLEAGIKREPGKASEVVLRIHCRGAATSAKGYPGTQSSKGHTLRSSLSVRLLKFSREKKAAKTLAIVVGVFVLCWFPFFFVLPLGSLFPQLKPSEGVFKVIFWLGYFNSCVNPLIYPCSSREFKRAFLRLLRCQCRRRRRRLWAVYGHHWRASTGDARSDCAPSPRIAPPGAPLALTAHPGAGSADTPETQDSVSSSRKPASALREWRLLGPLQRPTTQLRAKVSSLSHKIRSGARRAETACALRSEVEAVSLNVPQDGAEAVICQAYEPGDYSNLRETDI
T2 sequence (P43140 whole entry): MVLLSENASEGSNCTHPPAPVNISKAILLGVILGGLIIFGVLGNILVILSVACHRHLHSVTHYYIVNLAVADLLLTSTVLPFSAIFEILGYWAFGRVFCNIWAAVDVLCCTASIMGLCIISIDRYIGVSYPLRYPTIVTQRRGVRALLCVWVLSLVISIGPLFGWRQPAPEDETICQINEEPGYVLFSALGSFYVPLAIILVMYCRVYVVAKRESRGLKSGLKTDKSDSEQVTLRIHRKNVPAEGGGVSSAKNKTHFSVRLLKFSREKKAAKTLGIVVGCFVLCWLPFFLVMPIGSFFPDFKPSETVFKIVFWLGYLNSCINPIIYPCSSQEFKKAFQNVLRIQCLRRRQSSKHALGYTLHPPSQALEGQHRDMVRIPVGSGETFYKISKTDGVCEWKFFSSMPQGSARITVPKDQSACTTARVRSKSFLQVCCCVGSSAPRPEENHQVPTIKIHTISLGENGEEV

D(4) dopamine receptor [3] = target: T3, D(4) dopamine receptor (Homo sapiens, UniProt P21917); assay: (§1) In vitro binding affinity at human cloned Dopamine receptor D4 expressed in Sf9 cell membranes
T3 sequence (P21917 whole entry): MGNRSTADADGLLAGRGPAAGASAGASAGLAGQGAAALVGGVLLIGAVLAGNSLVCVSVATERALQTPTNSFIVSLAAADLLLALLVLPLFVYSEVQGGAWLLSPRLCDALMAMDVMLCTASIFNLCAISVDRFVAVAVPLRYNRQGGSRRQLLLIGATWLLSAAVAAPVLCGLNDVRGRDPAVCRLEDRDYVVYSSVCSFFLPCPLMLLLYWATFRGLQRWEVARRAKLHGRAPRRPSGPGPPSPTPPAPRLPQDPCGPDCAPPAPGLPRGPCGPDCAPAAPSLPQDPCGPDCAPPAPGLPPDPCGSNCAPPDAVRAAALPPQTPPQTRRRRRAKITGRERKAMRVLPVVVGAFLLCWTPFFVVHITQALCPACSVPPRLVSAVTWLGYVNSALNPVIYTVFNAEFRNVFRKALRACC

[4] = target: T1, 5-hydroxytryptamine receptor 2A; assay: In vitro binding affinity at 5-hydroxytryptamine 2A receptor in rat cortical membrane; assay type: cell membranes
Summary of the method: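 Frontal cortex membranes from female Wistar rats, stored at -80 °C. Incubated 30 min at 37 °C with 1 nM [3H]ketanserin; nonspecific binding with 10 µM methysergide; protein 2 mg/mL final. Filtered on PEI-presoaked GF/C and counted by scintillation. Nine concentrations in triplicate per curve, at least duplicate curves after a 10-6/10^-7 M prescreen. Ki by Cheng-Prusoff.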

Mus musculus [5] = assay: Percentage of total immobility time after an intraperitoneal dose of 16 (mg/kg) in porsolt's test in mice; assay type: functional
Mus musculus [6] = assay: Percentage of total immobility time after an intraperitoneal dose of 4 (mg/kg) in porsolt's test in mice; assay type: functional
Mus musculus [7] = assay: Percentage of total immobility time after an intraperitoneal dose of 8 (mg/kg) in porsolt's test in mice; assay type: functional
Rattus norvegicus [8] = assay: Compound was evaluated in paw test for the forelimb retraction in rat at effective dose of 20 (mg/kg); assay type: functional
Rattus norvegicus [9] = species: Rattus norvegicus; assay: Compound was evaluated in paw test for the hindlimb retraction in rat
Mus musculus [10] = assay: Percentage of total immobility time after an intraperitoneal dose of 16 (mg/kg) in porsolt's test; assay type: functional
Summary of the method: (§2)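 Forced swimming (Porsolt) test in mice, with the compound given i.p. Immobility time was expressed as a percentage of the total immobility time of vehicle-treated animals. Significance was assessed against saline by Mann-Whitney U test, or against vehicle by analysis of variance with post hoc tests.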

Mus musculus [11] = assay: Percentage of total immobility time after an intraperitoneal dose of 4 (mg/kg) in porsolt's test; assay type: functional; summary of the method: as §2
Mus musculus [12] = assay: Percentage of total immobility time after an intraperitoneal dose of 8 (mg/kg) in porsolt's test; assay type: functional; summary of the method: as §2
Rattus norvegicus [13] = assay: Compound was evaluated in paw test for the hindlimb retraction at effective dose of 5 (mg/kg); assay type: functional
D(4) dopamine receptor [14] = target: T3, D(4) dopamine receptor; assay: as §1; remark: listed apart in the source
Summary of the method: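 Sf9 membranes expressing human cloned D4.2, in 50 mM Tris-HCl pH 7.4 with 5 mM MgCl2, 5 mM EDTA, 5 mM KCl and 1.5 mM CaCl2. […] Filtration on GF/C. Six to nine concentrations in duplicate. Ki by Cheng-Prusoff.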

Rattus norvegicus [15] = assay: Compound was evaluated in paw test for the forelimb retraction at effective dose of 20 (mg/kg); assay type: functional
Mus musculus [16] = assay: Percentage of total immobility time after an intraperitoneal dose of 30 (mg/kg) in porsolt's test; assay type: functional
Mus musculus [17] = assay: Percentage of total immobility time after an intraperitoneal dose of 7.5 (mg/kg) in porsolt's test; assay type: functional
Mus musculus [18] = assay: Percentage of total immobility time after an intraperitoneal dose of 15 (mg/kg) in porsolt's test

T1 sequence (P14842 whole entry): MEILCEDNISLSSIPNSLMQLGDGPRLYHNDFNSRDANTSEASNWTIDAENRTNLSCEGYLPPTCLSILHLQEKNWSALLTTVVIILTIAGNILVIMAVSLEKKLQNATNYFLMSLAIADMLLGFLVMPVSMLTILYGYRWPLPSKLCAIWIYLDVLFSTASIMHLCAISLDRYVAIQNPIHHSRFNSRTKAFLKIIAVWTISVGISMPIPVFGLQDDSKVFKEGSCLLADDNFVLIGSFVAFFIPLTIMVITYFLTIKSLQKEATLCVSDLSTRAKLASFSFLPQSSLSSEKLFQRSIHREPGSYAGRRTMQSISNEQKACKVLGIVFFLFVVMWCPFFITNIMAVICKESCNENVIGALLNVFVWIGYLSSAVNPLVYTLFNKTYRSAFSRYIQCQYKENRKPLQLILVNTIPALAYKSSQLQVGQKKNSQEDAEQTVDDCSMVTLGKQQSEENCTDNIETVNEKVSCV

| SMILES | Ki [2] [µM] | Ki (D(4) dopamine receptor [3]) [µM] | Ki [4] [µM] | further results |
| --- | --- | --- | --- | --- |
| Cc1ccc2c(c1)C(N1CCN(C)CC1)=Nc1cccnc1N2 | 0.108 | 0.036 |  | Ki [1]: 0.037 µM |
| CN1CCCN(C2=Nc3cccnc3Nc3ccc(Cl)cc32)CC1 | > 1 | 0.163 |  | Ki [1]: 0.164 µM |
| Clc1cccc(N2CCN(C3=Nc4cccnc4Nc4ccc(Cl)cc43)CC2)c1 |  | > 1 | > 1 |  |
| CN1CCC(NC2=Nc3cccnc3Nc3ccc(Cl)cc32)CC1 |  | 0.393 | 0.123 |  |
| FC(F)(F)c1cccc(N2CCN(C3=Nc4cccnc4Nc4ccc(Cl)cc43)CC2)c1 | > 1 | > 1 | > 1 |  |
| Cc1ccc2c(c1)C(NC1CC3CCC(C1)N3Cc1ccccc1)=Nc1cccnc1N2 (stereo not given) |  | 0.131 | 0.034 |  |
| Cc1ccc2c(c1)C(N1CCN(Cc3ccccc3)CC1)=Nc1cccnc1N2 | > 1 | 0.183 | > 1 |  |
| CN1CCN(C2=Nc3cccnc3Nc3ccc(Cl)cc32)CC1 | 0.079 | 0.024 |  | Ki [1]: 0.035 µM |
| Clc1ccc2c(c1)C(N1CCN(Cc3ccccc3)CC1)=Nc1cccnc1N2 | > 1 | 0.109 | > 1 |  |
| Cc1ccc2c(c1)C(NC1CCN(C)CC1)=Nc1cccnc1N2 | 0.018 | 0.51 | 0.132 |  |
| Clc1ccc2c(c1)C(NC1CC3CCC(C1)N3Cc1ccccc1)=Nc1cccnc1N2 (stereo not given) |  |  | 0.036 |  |
| Cc1ccc2c(c1)C(NCCC1CCCN1C)=Nc1cccnc1N2 (stereo not given) |  | > 1 | > 1 |  |
| Clc1ccc2c(c1)C(N1CCN(CCc3ccccc3)CC1)=Nc1cccnc1N2 | 0.367 | 0.04 | 0.103 | Immobility (Mus musculus [5]): 49%; Immobility (Mus musculus [6]): 52%; Immobility (Mus musculus [7]): 36%; Retraction time (Rattus norvegicus [8]): 1 s; Retraction time (Rattus norvegicus [9]): 2.5 s |
| CN1CCN(C2=Nc3cc(Cl)ccc3Nc3ccccc32)CC1 [CLOZAPINE] |  |  |  | Immobility (Mus musculus [10]): 139%; Immobility (Mus musculus [11]): 95%; Immobility (Mus musculus [12]): 103%; Retraction time (Rattus norvegicus [8]): 1.1 s; Retraction time (Rattus norvegicus [13]): 30 s |
| Cc1ccc2c(c1)C(N1CCN(c3cccc(C(F)(F)F)c3)CC1)=Nc1cccnc1N2 | > 1 | > 1 | > 1 |  |
| Clc1ccc2c(c1)C(N1CCN(C3CCCCC3)CC1)=Nc1cccnc1N2 |  | 0.048 | 0.034 |  |
| Clc1ccc2c(c1)C(NCCN1CCCCC1)=Nc1cccnc1N2 | 0.063 | > 1 | 0.357 |  |
| Cc1ccc2c(c1)C(N1CCN(c3ccccc3)CC1)=Nc1cccnc1N2 | > 1 |  | > 1 | Ki (D(4) dopamine receptor [14]): > 1 µM |

| SMILES | Ki [2] [µM] | Ki (D(4) dopamine receptor [3]) [µM] | Ki [4] [µM] | further results |
| --- | --- | --- | --- | --- |
| Cc1ccc2c(c1)C(NCCc1ccccn1)=Nc1cccnc1N2 |  | > 1 |  |  |
| Clc1ccc2c(c1)C(NCCc1ccccn1)=Nc1cccnc1N2 | > 1 | > 1 |  |  |
| Clc1ccc2c(c1)C(N1CCN(c3ccccc3)CC1)=Nc1cccnc1N2 | > 1 | > 1 | > 1 |  |
| Cc1ccc2c(c1)C(N1CCN(c3cccc(Cl)c3)CC1)=Nc1cccnc1N2 | > 1 | > 1 | > 1 |  |
| Cc1ccc2c(c1)C(NCCN(C)C)=Nc1cccnc1N2 | > 1 | > 1 | 0.15 |  |
| O=C(CCCN1CCC(O)(c2ccc(Cl)cc2)CC1)c1ccc(F)cc1 [HALOPERIDOL] |  |  |  | Retraction time (Rattus norvegicus [15]): 22.5 s; Retraction time (Rattus norvegicus [13]): 30 s |
| Cc1ccc2c(c1)C(N1CCCN(C)CC1)=Nc1cccnc1N2 |  | 0.356 | 0.303 |  |
| CN(C)CCCNC1=Nc2cccnc2Nc2ccc(Cl)cc21 | > 1 | > 1 |  |  |
| Cc1ccc2c(c1)C(NCCN1CCOCC1)=Nc1cccnc1N2 |  | > 1 | > 1 |  |
| Clc1ccc2c(c1)C(NC1CCN(Cc3ccccc3)CC1)=Nc1cccnc1N2 | 0.163 | 0.089 | 0.081 |  |
| Cc1ccc2c(c1)C(N1CCN(C3CCCCC3)CC1)=Nc1cccnc1N2 |  | 0.084 | 0.033 |  |
| Clc1ccc2c(c1)C(NCCN1CCCC1)=Nc1cccnc1N2 |  | 0.341 | 0.25 |  |
| Cc1ccc2c(c1)C(NC1CCN(Cc3ccccc3)CC1)=Nc1cccnc1N2 | 0.1 | 0.046 | 0.048 |  |
| Cc1ccc2c(c1)C(N1CCN(CCc3ccccc3)CC1)=Nc1cccnc1N2 | 0.172 | 0.037 | 0.036 |  |
| Clc1ccc2c(c1)C(NCCN1CCOCC1)=Nc1cccnc1N2 | > 1 | > 1 |  |  |
| Cc1ccc2c(c1)C(NCCCN(C)C)=Nc1cccnc1N2 | > 1 | > 1 | > 1 |  |
| CN(C)CCCN1c2ccccc2CCc2ccccc21 [IMIPRAMINE] |  |  |  | Immobility (Mus musculus [16]): 70%; Immobility (Mus musculus [17]): 98%; Immobility (Mus musculus [18]): 45% |
